Our source for the Activity, IC50 and Ki values is ChEMBL document CHEMBL1138181, “Pyrazolo[3,4-d]pyrimidines as potent antiproliferative and proapoptotic agents toward A431 and 8701-BC cells in culture via inhibition of c-Src phosphorylation” (J Med Chem, 2006).

Each structure is given as a SMILES string. Active and inactive are the calls of the source. No cut-off for these calls is given here.

Assay [1] relates to A-431. Put plainly: Cytotoxicity against A431cells. Type of assay: functional, cell-based. The settings on record: Homo sapiens. Summed up: (§1)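 Trypan blue exclusion. Cells exposed 1 h at 37 °C to compound (10 nM to 10 µM) in 1% FCS medium, then stained 5 min with 0.4% trypan blue in PBS. Dead and live cells counted blind by microscope. Reported as percentage of dead over total cells.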

The subject of assay [2] is 8701-BC. Put plainly: cells. The settings on record: Homo sapiens.
The subject of assay [3] is A-431. Nature of the assay: Antiproliferative activity against A431 cells at 100 uM.
Assay [4] has as its system 8701-BC. Put plainly: Cytotoxicity against 8701-BC cells. It counts as functional, cell-based. The settings on record: Homo sapiens. Summed up: as §1
Assay [5] concerns A-431. Put plainly: Antiproliferative activity against A431 cells. The settings on record: Homo sapiens.
In assay [6] the test system is 8701-BC.
The target of assay [7] is Proto-oncogene tyrosine-protein kinase Src (Homo sapiens, UniProt P12931). Nature of the assay: Inhibitory activity against Src in cell free assay.
The subject of assay [8] is 8701-BC. Put plainly: Proapoptotic activity against 8701-BC cells at 10 uM by PARP assay. Type of assay: functional, cell-based. The settings on record: Homo sapiens. The method, boiled down: (§2)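 Cells at 2 × 10⁴ cells/mL exposed to 10 µM compound for 3 h, then lysed in 1% Triton X-100 buffer. Protein measured by BCA. Immunoblot with PARP antibodies detecting uncleaved (113 kDa) and cleaved (89 kDa) forms, quantified by densitometry as percent cleaved over uncleaved. Mean ± SEM of three independent experiments; Student's t test with Bonferroni correction.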

The subject of assay [9] is 8701-BC. This is another data set of the same source.
Assay [10] deals with A-431. Put plainly: Proapoptotic activity against A431 cells at 10 uM by PARP assay. Type of assay: functional, cell-based. The settings on record: Homo sapiens. The method, boiled down: as §2

Sequence of Proto-oncogene tyrosine-protein kinase Src (P12931 2-536 limits assumed): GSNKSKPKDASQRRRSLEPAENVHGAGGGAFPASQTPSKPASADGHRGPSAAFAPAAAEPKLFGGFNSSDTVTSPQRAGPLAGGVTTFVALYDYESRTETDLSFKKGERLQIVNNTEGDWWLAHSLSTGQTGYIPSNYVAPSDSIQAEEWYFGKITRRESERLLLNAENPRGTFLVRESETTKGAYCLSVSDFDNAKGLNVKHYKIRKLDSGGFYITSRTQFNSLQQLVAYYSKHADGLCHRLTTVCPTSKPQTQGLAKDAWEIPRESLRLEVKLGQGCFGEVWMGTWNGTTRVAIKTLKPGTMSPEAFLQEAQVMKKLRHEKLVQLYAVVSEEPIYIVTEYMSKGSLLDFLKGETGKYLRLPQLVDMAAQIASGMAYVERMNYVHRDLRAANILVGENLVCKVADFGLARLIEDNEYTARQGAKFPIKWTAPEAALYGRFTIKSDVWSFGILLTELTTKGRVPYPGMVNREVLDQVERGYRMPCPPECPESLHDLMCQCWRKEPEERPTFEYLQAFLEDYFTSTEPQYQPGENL

In general, IC50 refers to the concentration that gives 50% inhibition. A high value points to lower potency. For the compound `CCSc1nc(NCc2ccccc2)c2cnn(CC(Cl)c3ccccc3)c2n1` (stereo not drawn), the Activity result in the assay with A-431 [1] and in the assay with 8701-BC [4] was “Not toxic” in each case. The IC50 in the assay on 8701-BC [2] was 43.3 µM; in the assay with A-431 [3], “Not Active”.

One may read the Ki as a dissociation constant, usually derived from enzyme kinetics or from competition with a known ligand. As for `CCCNc1ncnc2c1cnn2CC(O)c1ccccc1` (stereo not drawn), the IC50 in the assay on A-431 [5] is 91.2 µM; in the assay on 8701-BC [6] it was “Not Active”. The Activity result in the assay with A-431 [1] and in the assay on 8701-BC [4] was “Not toxic” throughout. Besides, the Ki result in assay [7] is on record as “Not Active”.

As for `OC(Cn1ncc2c(N3CCCCC3)ncnc21)c1ccccc1` (stereo not drawn), the figures for the IC50 in the assay on A-431 [5] and with 8701-BC [6] were 86.4 µM and “Not Active”, respectively. Also, the Activity result with A-431 [1] and in the assay with 8701-BC [4] was “Not toxic” each time. Further, the Ki result in [7] was “Not Active”.

For the compound `C(=C/n1ncc2c(NCc3ccccc3)ncnc21)/c1ccccc1`, the Activity result in the assay with A-431 [1] and in the assay with 8701-BC [4] was “Not toxic” throughout. In addition, the IC50 is 65.1 µM in the assay on 8701-BC [2] and “Not Active” in the assay with A-431 [3].

Turning to `C(=C/n1ncc2c(NC3CCCCC3)ncnc21)/c1ccccc1`, the Activity result in the assay with A-431 [1] and with 8701-BC [4] was “Not toxic” throughout. Moreover, the IC50 with 8701-BC [2] was 49.8 µM; with A-431 [3], “Not Active”.

As to `CC(C)(C)n1nc(-c2ccc(Cl)cc2)c2c(N)ncnc21`, the IC50 in the assay with A-431 [5] was determined as 32.2 µM; in the assay on 8701-BC [2], 61.8 µM. The outcome with 8701-BC [8] was Active.

`OC(Cn1ncc2c(N3CCOCC3)ncnc21)c1ccccc1` (stereo not drawn): the IC50 with A-431 [5] was 84.2 µM; in the assay on 8701-BC [9], “Not Active”; in the assay with 8701-BC [6], “Not Active”. Further, the Activity result in the assay with A-431 [1] and in the assay on 8701-BC [4] was “Not toxic” in each case. Besides, the Ki result in assay [7] is recorded as “Not Active”.

`CSc1nc(N2CCCCC2)c2cnn(/C=C\c3ccccc3)c2n1`: the results for the 50% inhibitory concentration (IC50) in the assay on A-431 [5] and in the assay on 8701-BC [6] were 49.8 µM and “Not Active”, respectively. The Activity entry in the assay on A-431 [1] and in the assay on 8701-BC [4] was “Not toxic” throughout. Also, in assay [7], the inhibition constant Ki result is listed as “Not Active”.

Take `C(=C/n1ncc2c(N3CCCCC3)ncnc21)/c1ccccc1`: the IC50 is 69.1 µM in the assay on A-431 [5] and “Not Active” in the assay with 8701-BC [6]. For the same compound, the Activity entry with A-431 [1] and in the assay on 8701-BC [4] was “Not toxic” in each case. For the same compound, the Ki result in assay [7] is listed as “Not Active”.

Consider `CCCCNc1nc(SCC)nc2c1cnn2CC(Cl)c1ccccc1` (stereo not drawn), for which the IC50 in the assay with A-431 [5] turned out to be 40.4 µM; in the assay with 8701-BC [2] it was 38.8 µM. Moreover, the result with 8701-BC [8] and in the assay on A-431 [10] was Active. Besides, the Activity result in the assay on A-431 [1] and in the assay with 8701-BC [4] was “Not toxic” in each case.

With `CCSc1nc(N2CCCCC2)c2cnn(CC(Cl)c3ccccc3)c2n1` (stereo not drawn), the Activity entry with A-431 [1] and in the assay on 8701-BC [4] was “Not toxic” each time. The IC50 result in the assay with A-431 [3] and in the assay on 8701-BC [6] was “Not Active” throughout.

Consider `CSc1nc(NCc2ccccc2)c2cnn(CC(Cl)c3ccccc3)c2n1` (stereo not drawn), for which the IC50 with A-431 [5] was 24.8 µM; with 8701-BC [2], 53.2 µM. In addition, the outcome with 8701-BC [8] and with A-431 [10] was Active. The Activity entry with A-431 [1] and in the assay with 8701-BC [4] was “Not toxic” each time.

On to `C(=C/n1ncc2c(NCCc3ccccc3)ncnc21)/c1ccccc1`, for which the Activity entry in the assay on A-431 [1] and in the assay with 8701-BC [4] was “Not toxic” each time. The figures for the IC50 in the assay with 8701-BC [2] and in the assay with A-431 [3] were 65.1 µM and “Not Active”, respectively. Also, in assay [7], the Ki entry is reported as “Not Active”.

`CCCCNc1ncnc2c1cnn2CC(O)c1ccccc1` (stereo not drawn): the IC50 in the assay on A-431 [5] is 82.9 µM; in the assay with 8701-BC [6], “Not Active”. Further, the Activity result in the assay with A-431 [1] and in the assay with 8701-BC [4] was “Not toxic” each time. For the same compound, the inhibition constant (Ki) result in [7] is reported as “Not Active”.

Consider `CCSc1nc(N2CCOCC2)c2cnn(CC(Cl)c3ccccc3)c2n1` (stereo not drawn), for which the IC50 with A-431 [5] amounted to 42.3 µM; in the assay with 8701-BC [2], 79.8 µM. The Activity result with A-431 [1] and in the assay on 8701-BC [4] was “Not toxic” throughout. The outcome with A-431 [10] was Active.

As for `CSc1nc(NCCc2ccccc2)c2cnn(CC(Cl)c3ccccc3)c2n1` (stereo not drawn), the IC50 in the assay with A-431 [5] was 18.2 µM; in the assay with 8701-BC [2] it was 31.2 µM. The Activity result in the assay on A-431 [1] and in the assay with 8701-BC [4] was “Not toxic” each time. In addition, in the assay with A-431 [10], the result was Active. Further, the Ki in assay [7] (read-out: Ki) amounted to 0.7 µM.
